The target of one assay is T1, UniProt Q8VGV7.
T1 sequence (whole entry): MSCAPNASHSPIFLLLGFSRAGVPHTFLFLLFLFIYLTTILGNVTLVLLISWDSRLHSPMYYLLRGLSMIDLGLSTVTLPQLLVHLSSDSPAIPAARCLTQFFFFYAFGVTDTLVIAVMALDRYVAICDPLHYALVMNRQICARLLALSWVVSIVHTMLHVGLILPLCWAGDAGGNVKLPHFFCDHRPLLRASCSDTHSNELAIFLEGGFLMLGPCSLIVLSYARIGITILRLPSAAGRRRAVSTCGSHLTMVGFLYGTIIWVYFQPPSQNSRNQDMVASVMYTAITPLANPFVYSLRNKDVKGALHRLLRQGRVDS
The conditions noted are these: stereoisomer not certain. In short, it runs like this: (§1)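 Assay methods differ from source to source, frequently being transient luciferase assays in mammalian cell lines. For each receptor–molecule pair, the label responsive (active) applies when the original authors judged the measured signal statistically different from baseline, and non-responsive (inactive) applies otherwise.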
For `COc1ccccc1`, the “odorant receptor agonist call” value is “inactive”.

Regarding `CCCCCCCCCC=CC=O`, the “odorant receptor agonist call” value is “inactive”.

As to `CCSCC`, the “odorant receptor agonist call” value is “inactive”.

With `CCC=CCCCCC=O`, the “odorant receptor agonist call” value is “inactive”.

Take `C=CC(=O)CCCCC`: the “odorant receptor agonist call” value was “inactive”.

`C=CC(=C)CCC=C(C)CCC=C(C)C`: the “odorant receptor agonist call” value is “inactive”.

For the compound `CCCCCC(=Cc1ccccc1)C(OC)OC`, the “odorant receptor agonist call” value is “inactive”.

Take `CCCCCC(C)O` (stereo unspecified): the “odorant receptor agonist call” value was “inactive”.

For the compound `CC1(C)CC(=O)CC(=O)C1`, the “odorant receptor agonist call” value is “inactive”.

As to `CCc1nccnc1CC`, the “odorant receptor agonist call” value is “inactive”.

As to `C=C(C)C1CCC(C)C(O)C1` (stereo unspecified), the “odorant receptor agonist call” value is “inactive”.

Turning to `CCCO`, the “odorant receptor agonist call” value is “inactive”.

With `C=C(C)C1CC=C(C)CC1` (stereo unspecified), the “odorant receptor agonist call” value is “inactive”.

For `CCCCCC=CCCC=O`, the “odorant receptor agonist call” value was “inactive”.

Take `CCCCCCCCCCOC(C)=O`: the “odorant receptor agonist call” value was “inactive”.

Turning to `CCCCCOC(=O)CC`, the “odorant receptor agonist call” value was “inactive”.

As for `CSSSC`, the “odorant receptor agonist call” value is “inactive”.

On to `O=C(OCc1ccccc1)c1ccccc1O`, for which the “odorant receptor agonist call” value was “inactive”.

For `O=C([O-])CCCCCCC(=O)[O-].[H+].[H+]`, the “odorant receptor agonist call” value was “inactive”.

As for `CCCCCCC=CC=O`, the “odorant receptor agonist call” value is “inactive”.

In the case of `Cc1ccc(C(C)C)c(O)c1`, the “odorant receptor agonist call” value is “inactive”.

Consider `OCCCCCCCCCO`, for which the “odorant receptor agonist call” value is “inactive”.

Take `CCCCCCC(=O)OCCCC`: the “odorant receptor agonist call” value is “inactive”.

Take `CC(=O)OC1(C)CCC23CC1C(C)(C)C2CCC3C` (stereo unspecified): the “odorant receptor agonist call” value was “inactive”.

As for `CCCC(C)C(=O)OCC` (stereo unspecified), the “odorant receptor agonist call” value is “inactive”.

As to `CC=Cc1ccc(OC)cc1`, the “odorant receptor agonist call” value is “inactive”.

In the case of `Cc1ccc(OC(=O)C(C)C)cc1`, the “odorant receptor agonist call” value is “inactive”.

Regarding `CCCCCOC(=O)CCC`, the “odorant receptor agonist call” value was “inactive”.

On to `CC(C)CS`, for which the “odorant receptor agonist call” value was “inactive”.

Turning to `C=C(C)C1CCC2(C)OC2C1` (stereo unspecified), the “odorant receptor agonist call” value was “inactive”.

`CC(=O)C=CC1=C(C)CCCC1(C)C`: the “odorant receptor agonist call” value was “inactive”.

As to `Cc1occc1SSc1ccoc1C`, the “odorant receptor agonist call” value is “inactive”.

With `CC(C)=CCCC(C)=CCOC(=O)C(C)C`, the “odorant receptor agonist call” value was “inactive”.

On to `CCCCCCCCC=CC=O`, for which the “odorant receptor agonist call” value was “inactive”.

On to `O=C(O)CCCCCBr`, for which the “odorant receptor agonist call” value was “inactive”.

`Cc1ccc2c(c1)OCC(=O)CO2`: the “odorant receptor agonist call” value is “inactive”.

In the case of `CCOC(=O)CC(C)C`, the “odorant receptor agonist call” value was “inactive”.

In a further assay the target is T2, UniProt Q8VGX3.
T2 sequence (whole entry): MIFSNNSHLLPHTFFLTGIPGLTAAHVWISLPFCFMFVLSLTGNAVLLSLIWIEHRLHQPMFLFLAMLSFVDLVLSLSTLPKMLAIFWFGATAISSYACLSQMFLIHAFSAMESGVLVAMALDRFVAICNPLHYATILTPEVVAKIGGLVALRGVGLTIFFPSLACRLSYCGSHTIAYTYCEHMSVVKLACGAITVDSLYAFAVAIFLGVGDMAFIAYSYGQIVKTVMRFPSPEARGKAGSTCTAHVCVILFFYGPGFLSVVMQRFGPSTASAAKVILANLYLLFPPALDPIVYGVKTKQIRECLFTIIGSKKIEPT
To be noted: stereoisomer not certain. In outline:
as §1
For `COc1ccccc1`, the “odorant receptor agonist call” value was “inactive”.

`CCCCCCCCCC=CC=O`: the “odorant receptor agonist call” value was “inactive”.

Consider `CCSCC`, for which the “odorant receptor agonist call” value was “inactive”.

With `CCC=CCCCCC=O`, the “odorant receptor agonist call” value is “inactive”.

For the compound `C=CC(=O)CCCCC`, the “odorant receptor agonist call” value was “inactive”.

In the case of `C=CC(=C)CCC=C(C)CCC=C(C)C`, the “odorant receptor agonist call” value is “inactive”.

For the compound `CCCCCC(=Cc1ccccc1)C(OC)OC`, the “odorant receptor agonist call” value is “inactive”.

With `CCCCCC(C)O` (stereo unspecified), the “odorant receptor agonist call” value is “inactive”.

Regarding `CC1(C)CC(=O)CC(=O)C1`, the “odorant receptor agonist call” value was “inactive”.

Take `CCc1nccnc1CC`: the “odorant receptor agonist call” value is “inactive”.

Regarding `C=C(C)C1CCC(C)C(O)C1` (stereo unspecified), the “odorant receptor agonist call” value is “inactive”.

In the case of `CCCO`, the “odorant receptor agonist call” value is “inactive”.

With `C=C(C)C1CC=C(C)CC1` (stereo unspecified), the “odorant receptor agonist call” value is “active”.

Take `CCCCCC=CCCC=O`: the “odorant receptor agonist call” value was “inactive”.

As to `CCCCCCCCCCOC(C)=O`, the “odorant receptor agonist call” value was “inactive”.

As to `CCCCCOC(=O)CC`, the “odorant receptor agonist call” value was “inactive”.

With `CSSSC`, the “odorant receptor agonist call” value is “inactive”.

Consider `O=C(OCc1ccccc1)c1ccccc1O`, for which the “odorant receptor agonist call” value was “inactive”.

`O=C([O-])CCCCCCC(=O)[O-].[H+].[H+]`: the “odorant receptor agonist call” value was “inactive”.

Regarding `CCCCCCC=CC=O`, the “odorant receptor agonist call” value is “inactive”.

For the compound `Cc1ccc(C(C)C)c(O)c1`, the “odorant receptor agonist call” value was “active”.

As to `OCCCCCCCCCO`, the “odorant receptor agonist call” value is “inactive”.

For the compound `CCCCCCC(=O)OCCCC`, the “odorant receptor agonist call” value is “inactive”.

As to `CC(=O)OC1(C)CCC23CC1C(C)(C)C2CCC3C` (stereo unspecified), the “odorant receptor agonist call” value was “inactive”.

Take `CCCC(C)C(=O)OCC` (stereo unspecified): the “odorant receptor agonist call” value was “inactive”.

For `CC=Cc1ccc(OC)cc1`, the “odorant receptor agonist call” value was “inactive”.

On to `Cc1ccc(OC(=O)C(C)C)cc1`, for which the “odorant receptor agonist call” value is “inactive”.

Regarding `CCCCCOC(=O)CCC`, the “odorant receptor agonist call” value was “inactive”.

For `CC(C)CS`, the “odorant receptor agonist call” value is “inactive”.

Take `C=C(C)C1CCC2(C)OC2C1` (stereo unspecified): the “odorant receptor agonist call” value was “inactive”.

Take `CC(=O)C=CC1=C(C)CCCC1(C)C`: the “odorant receptor agonist call” value was “inactive”.

Consider `Cc1occc1SSc1ccoc1C`, for which the “odorant receptor agonist call” value is “inactive”.

For `CC(C)=CCCC(C)=CCOC(=O)C(C)C`, the “odorant receptor agonist call” value is “inactive”.

`CCCCCCCCC=CC=O`: the “odorant receptor agonist call” value is “inactive”.

For `O=C(O)CCCCCBr`, the “odorant receptor agonist call” value was “inactive”.

Turning to `Cc1ccc2c(c1)OCC(=O)CO2`, the “odorant receptor agonist call” value was “inactive”.

For the compound `CCOC(=O)CC(C)C`, the “odorant receptor agonist call” value is “inactive”.

In a further assay the target is T3, UniProt Q8VGX5.
T3 sequence (whole entry): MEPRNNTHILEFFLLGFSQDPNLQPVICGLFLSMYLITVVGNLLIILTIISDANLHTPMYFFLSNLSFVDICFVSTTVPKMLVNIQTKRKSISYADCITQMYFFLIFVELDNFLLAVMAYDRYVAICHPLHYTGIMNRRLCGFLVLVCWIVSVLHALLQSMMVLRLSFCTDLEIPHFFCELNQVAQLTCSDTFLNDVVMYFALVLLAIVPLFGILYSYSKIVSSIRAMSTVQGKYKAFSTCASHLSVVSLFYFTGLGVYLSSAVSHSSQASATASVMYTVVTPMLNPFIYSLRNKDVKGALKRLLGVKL
To be noted: stereoisomer not certain. In short, it runs like this: as §1
Take `COc1ccccc1`: the “odorant receptor agonist call” value is “inactive”.

Take `CCCCCCCCCC=CC=O`: the “odorant receptor agonist call” value is “inactive”.

For the compound `CCSCC`, the “odorant receptor agonist call” value is “inactive”.

As to `CCC=CCCCCC=O`, the “odorant receptor agonist call” value is “inactive”.

Regarding `C=CC(=O)CCCCC`, the “odorant receptor agonist call” value is “inactive”.

Turning to `C=CC(=C)CCC=C(C)CCC=C(C)C`, the “odorant receptor agonist call” value is “inactive”.

As to `CCCCCC(=Cc1ccccc1)C(OC)OC`, the “odorant receptor agonist call” value was “inactive”.

Consider `CCCCCC(C)O` (stereo unspecified), for which the “odorant receptor agonist call” value is “inactive”.

For `CC1(C)CC(=O)CC(=O)C1`, the “odorant receptor agonist call” value is “inactive”.

Take `CCc1nccnc1CC`: the “odorant receptor agonist call” value was “inactive”.

Consider `C=C(C)C1CCC(C)C(O)C1` (stereo unspecified), for which the “odorant receptor agonist call” value was “active”.

Consider `CCCO`, for which the “odorant receptor agonist call” value is “inactive”.

Regarding `C=C(C)C1CC=C(C)CC1` (stereo unspecified), the “odorant receptor agonist call” value was “inactive”.

As to `CCCCCC=CCCC=O`, the “odorant receptor agonist call” value is “inactive”.

With `CCCCCCCCCCOC(C)=O`, the “odorant receptor agonist call” value was “inactive”.

For the compound `CCCCCOC(=O)CC`, the “odorant receptor agonist call” value was “inactive”.

For `CSSSC`, the “odorant receptor agonist call” value is “inactive”.

`O=C(OCc1ccccc1)c1ccccc1O`: the “odorant receptor agonist call” value was “inactive”.

On to `O=C([O-])CCCCCCC(=O)[O-].[H+].[H+]`, for which the “odorant receptor agonist call” value is “inactive”.

In the case of `CCCCCCC=CC=O`, the “odorant receptor agonist call” value was “inactive”.

In the case of `Cc1ccc(C(C)C)c(O)c1`, the “odorant receptor agonist call” value is “inactive”.

`OCCCCCCCCCO`: the “odorant receptor agonist call” value was “inactive”.

As to `CCCCCCC(=O)OCCCC`, the “odorant receptor agonist call” value was “inactive”.

Consider `CC(=O)OC1(C)CCC23CC1C(C)(C)C2CCC3C` (stereo unspecified), for which the “odorant receptor agonist call” value was “inactive”.

Take `CCCC(C)C(=O)OCC` (stereo unspecified): the “odorant receptor agonist call” value is “inactive”.

As to `CC=Cc1ccc(OC)cc1`, the “odorant receptor agonist call” value was “inactive”.

`Cc1ccc(OC(=O)C(C)C)cc1`: the “odorant receptor agonist call” value was “inactive”.

As to `CCCCCOC(=O)CCC`, the “odorant receptor agonist call” value is “inactive”.

Turning to `CC(C)CS`, the “odorant receptor agonist call” value is “inactive”.

Take `C=C(C)C1CCC2(C)OC2C1` (stereo unspecified): the “odorant receptor agonist call” value is “inactive”.

Consider `CC(=O)C=CC1=C(C)CCCC1(C)C`, for which the “odorant receptor agonist call” value is “active”.

As for `Cc1occc1SSc1ccoc1C`, the “odorant receptor agonist call” value is “inactive”.

For the compound `CC(C)=CCCC(C)=CCOC(=O)C(C)C`, the “odorant receptor agonist call” value is “active”.

`CCCCCCCCC=CC=O`: the “odorant receptor agonist call” value was “inactive”.

As for `O=C(O)CCCCCBr`, the “odorant receptor agonist call” value is “inactive”.

Consider `Cc1ccc2c(c1)OCC(=O)CO2`, for which the “odorant receptor agonist call” value is “inactive”.

For the compound `CCOC(=O)CC(C)C`, the “odorant receptor agonist call” value is “inactive”.

The values are drawn from the M2OR odorant receptor database.
